In ChEMBL document CHEMBL1144541, “Antinociceptive and antiinflammatory activities and QSAR studies on 2-substituted-4,5-diphenyl-1H-imidazoles” (2007):

How the values were obtained:
Type in all cases: functional
[1] = tested on: Rattus norvegicus; test: Antiinflammatory activity assessed as reduction of carrageenan-induced paw volume in Wistar rat at 10 mg/kg, ip after 3 hrs; conditions: route intraperitoneal
[2] = tested on: Mus musculus; test: Antinociceptive activity in ip dosed Swiss albino mouse assessed as latency time by hot plate method
In short: (§1)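 Swiss albino mice (20–25 g) were housed 7 days at 30 ± 1 °C before testing, in groups of six. Compounds were given ip at 9.5–12.58 mg/kg as a 0.2% Tween suspension. Mice were placed on a 55 ± 0.5 °C hot plate before dosing and at 15, 30, 60 and 120 min after dosing, with a 15 s cut-off. Significance was assessed by Student's t test.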

[3] = tested on: Mus musculus; test: Antinociceptive activity in ip dosed Swiss albino mouse assessed as latency time after 15 mins by hot plate method; in short: as §1
[4] = tested on: Mus musculus; test: Antinociceptive activity in ip dosed Swiss albino mouse assessed as latency time after 30 mins by hot plate method; in short: as §1
[5] = tested on: Mus musculus; test: Antinociceptive activity in ip dosed Swiss albino mouse assessed as latency time after 60 mins by hot plate method; in short: as §1
[6] = tested on: Mus musculus; test: Antinociceptive activity in ip dosed Swiss albino mouse assessed as latency time after 120 mins by hot plate method; in short: as §1
[7] = tested on: Mus musculus; test: Antinociceptive activity in ip dosed Swiss albino mouse assessed as latency time by tail flick method
In short: (§2)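 Swiss albino mice (20–25 g) received compounds ip at 9.5–12.58 mg/kg in 0.2% Tween suspension. Tail-flick latency to radiant heat was measured, with stimulus intensity set to give a 3–4 s baseline. Readings were taken just before injection and at 15, 30, 60 and 120 min after. Significance was assessed by Student's t test.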

[8] = tested on: Mus musculus; test: Antinociceptive activity in ip dosed Swiss albino mouse assessed as latency time after 15 mins by tail flick method; in short: as §2
[9] = tested on: Mus musculus; test: Antinociceptive activity in ip dosed Swiss albino mouse assessed as latency time after 30 mins by tail flick method; in short: as §2
[10] = tested on: Mus musculus; test: Antinociceptive activity in ip dosed Swiss albino mouse assessed as latency time after 60 mins by tail flick method; in short: as §2
[11] = tested on: Mus musculus; test: Antinociceptive activity in ip dosed Swiss albino mouse assessed as latency time after 120 mins by tail flick method; in short: as §2
[12] = tested on: Rattus norvegicus; test: Antiinflammatory activity assessed as reduction of carrageenan-induced paw volume in intraperitoneally dosed Wistar rat after 3 hrs; parameters: scale not given: the % may be the effect or the level left
In short: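 Wistar rats of either sex (120–150 g) were dosed ip with compounds at 9.5–12.58 mg/kg in 0.2% Tween suspension. After 1 h, 0.05 ml of 1.0% w/v carrageenan in 0.9% NaCl was injected into the left hind paw. Paw volume was measured by mercury-displacement plethysmometry before injection and at 1, 2 and 3 h. Percent inhibition of the 3 h swelling was calculated.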

COc1ccc2c(c1)c(CC(=O)O)c(C)n2C(=O)c1ccc(Cl)cc1 [INDOMETHACIN]
inhibition in vivo at 10 mg/kg [1]: 95.3%

O=[N+]([O-])c1ccc(-c2nc(-c3ccccc3)c(-c3ccccc3)[nH]2)cc1
Activity [2]: 4.37 s | Activity [3]: 4.6 s | Activity [4]: 4.66 s | Activity [5]: 5.82 s | Activity [6]: 5.83 s | Activity [7]: 4.13 s | Activity [8]: 4.14 s | Activity [9]: 5.09 s | Activity [10]: 5.12 s | Activity [11]: 5.13 s | Activity [12]: 25.59%

Cc1ccccc1-c1nc(-c2ccccc2)c(-c2ccccc2)[nH]1
Activity [2]: 4.5 s | Activity [3]: 4.55 s | Activity [4]: 4.67 s | Activity [5]: 4.79 s | Activity [6]: 5.79 s | Activity [7]: 4.11 s | Activity [8]: 4.12 s | Activity [9]: 4.52 s | Activity [10]: 4.98 s | Activity [11]: 5.52 s | Activity [12]: 18.61%

c1ccc(-c2nc(-c3ccccc3)c(-c3ccccc3)[nH]2)cc1
Activity [2]: 4.63 s | Activity [3]: 4.58 s | Activity [4]: 5.28 s | Activity [5]: 6.07 s | Activity [6]: 6.1 s | Activity [7]: 4.13 s | Activity [8]: 4.13 s | Activity [9]: 4.67 s | Activity [10]: 5.12 s | Activity [11]: 5.78 s | Activity [12]: 30.24%

COc1ccc(-c2nc(-c3ccccc3)c(-c3ccccc3)[nH]2)cc1
Activity [2]: 4.87 s | Activity [3]: 5.02 s | Activity [4]: 7.89 s | Activity [5]: 9.67 s | Activity [6]: 10.87 s | Activity [7]: 4.58 s | Activity [8]: 4.98 s | Activity [9]: 7.45 s | Activity [10]: 9.17 s | Activity [11]: 10.83 s | Activity [12]: 86.05% | inhibition in vivo at 10 mg/kg [1]: 86%

c1ccc(-c2nc[nH]c2-c2ccccc2)cc1
Activity [2]: 4.66 s | Activity [3]: 4.83 s | Activity [4]: 4.83 s | Activity [5]: 5.05 s | Activity [6]: 5.2 s | Activity [7]: 3.9 s | Activity [8]: 3.92 s | Activity [9]: 4.01 s | Activity [10]: 4.01 s | Activity [11]: 4.02 s | Activity [12]: 20.94%

C(=C\c1nc(-c2ccccc2)c(-c2ccccc2)[nH]1)/c1ccccc1
Activity [2]: 4.67 s | Activity [3]: 5.17 s | Activity [4]: 5.58 s | Activity [5]: 5.94 s | Activity [6]: 6.12 s | Activity [7]: 4.16 s | Activity [8]: 4.28 s | Activity [10]: 4.68 s | Activity [11]: 4.75 s | Activity [12]: 55.82% | inhibition in vivo at 10 mg/kg [1]: 55.8%

C=CCc1nc(-c2ccccc2)c(-c2ccccc2)[nH]1
Activity [2]: 4.66 s | Activity [3]: 5.08 s | Activity [4]: 5.12 s | Activity [5]: 5.33 s | Activity [6]: 5.47 s | Activity [7]: 3.98 s | Activity [8]: 4.02 s | Activity [9]: 4.23 s | Activity [10]: 4.27 s | Activity [11]: 4.29 s | Activity [12]: 32.56%
